ChEMBL document CHEMBL1944511, “Bakuchiol derivatives as novel and potent cytotoxic agents: a report” (Eur J Med Chem, 2012)

Tests used:
Assay type in all cases: functional
[1] = system: OVCAR-5; assay: Growth inhibition of human OVCAR5 cells at 20 uM after 48 hrs by sulpharhodamine B assay; details: OVCAR-5, 48 h, read-out: GI
How it was run: (§1)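 Cells grown at 37 °C, 5% CO2 in RPMI-1640/MEM with 10% FCS and penicillin/streptomycin, then seeded in 96-well plates and allowed to adhere overnight. Compound was added in DMSO (vehicle <0.2% in untreated controls) and incubated 48 h. Cells were fixed with ice-cold TCA, stained with 0.4% SRB in 1% acetic acid, and the dye solubilised in 10 mM Tris-base. OD read at 570 nm (reference 620 nm).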

[2] = system: HeLa; assay: Growth inhibition of human HeLa cells at 20 uM after 48 hrs by sulpharhodamine B assay; details: read-out: GI; how it was run: as §1
[3] = system: THP-1; assay: Growth inhibition of human THP1 cells at 20 uM after 48 hrs by sulpharhodamine B assay; details: THP-1, 48 h, read-out: GI
How it was run: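 Cells grown in RPMI-1640/MEM with 10% FCS, penicillin/streptomycin, 37 °C, 5% CO2. Seeded in 96-well plates, allowed to adhere overnight, then exposed 48 h to analogs in DMSO (vehicle <0.2% in controls). TCA-fixed, stained with 0.4% SRB in 1% acetic acid, dye solubilized in 10 mM Tris base, OD 570 nm (ref 620 nm). Mean ± SD of three experiments run in triplicate.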

[4] = system: PC-3; assay: Growth inhibition of human PC3 cells at 20 uM after 48 hrs by sulpharhodamine B assay; details: PC-3, 48 h, read-out: GI
How it was run: (§2)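 This is the SRB protein-stain assay on adherent cells in RPMI-1640/MEM with 10% FCS. Each compound in DMSO (vehicle <0.2%) was applied at a single fixed concentration for 48 h. Cells were fixed with TCA and stained with SRB, and the dye was solubilised in Tris and read at 570/620 nm. Percent growth inhibition is relative to vehicle-treated controls, reported as mean ± SD of three experiments run in triplicate.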

[5] = system: A549; assay: Growth inhibition of human A549 cells at 20 uM after 48 hrs by sulpharhodamine B assay; details: A549, 48 h, read-out: GI; how it was run: as §2
[6] = system: HCT-15; assay: Growth inhibition of human HCT15 cells at 20 uM after 48 hrs by sulpharhodamine B assay; details: HCT-15, 48 h, read-out: GI; how it was run: as §2
[7] = system: IMR-32; assay: Growth inhibition of human IMR32 cells at 20 uM after 48 hrs by sulpharhodamine B assay; details: IMR-32, 48 h, read-out: GI; how it was run: as §2
[8] = system: DU-145; assay: Growth inhibition of human DU145 cells at 20 uM after 48 hrs by sulpharhodamine B assay; details: DU-145, 48 h, read-out: GI; how it was run: as §2

O=c1[nH]cc(F)c(=O)[nH]1 [FLUOROURACIL]
inhibition of growth at 20 µM [1]: 75%
inhibition of growth at 20 µM [2]: 71%
inhibition of growth at 20 µM [3]: 85%
inhibition of growth at 20 µM [4]: 75%
inhibition of growth at 20 µM [5]: 76%
inhibition of growth at 20 µM [6]: 63%
inhibition of growth at 20 µM [7]: 79%
inhibition of growth at 20 µM [8]: 75%
